According to ChEMBL document CHEMBL1926570, “Ultrasound mediated catalyst free synthesis of 6H-1-benzopyrano[4,3-b]quinolin-6-ones leading to novel quinoline derivatives: their evaluation as potential anti-cancer agents” (Bioorg Med Chem, 2012):

Tests used:
IMR-32 = assay: Cytotoxicity against human IMR32 cells after 24 hrs by MTT assay; assay type: functional, cell-based; details: IMR-32, 24 h
How it was run: (§1)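 Cells obtained from National Center for Cell Sciences, Pune, and grown in RPMI-1640 with 10% heat-inactivated FBS, penicillin/streptomycin and 2 mM glutamine at 37 °C, 5% CO₂. Seeded at 5 × 10³ cells/well and treated with or without compound at 1 and 10 for 24 h. MTT (5 mg/ml in PBS) was added for 2 h at 37 °C, then DMSO, and absorbance read at 570 nm. Triplicate wells per point; IC50 is 50% growth inhibition relative to untreated cells.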

MDA-MB-231 = assay: Cytotoxicity against human MDA-MB-231 cells after 24 hrs by MTT assay; assay type: functional, cell-based; details: MDA-MB-231, 24 h; how it was run: as §1
COLO 205 = assay: Cytotoxicity against human COLO205 cells after 24 hrs by MTT assay; assay type: functional, cell-based; details: COLO 205, 24 h; how it was run: as §1
K562 = assay: Cytotoxicity against human K562 cells after 24 hrs by MTT assay; assay type: functional, cell-based; details: K562, 24 h; how it was run: as §1
[1] = target: T1, NAD-dependent protein deacetylase sirtuin-1 (Homo sapiens) (UniProt Q96EB6); assay: Inhibition of human N-terminally hexa-his-tagged SIRT1 expressed in Escherichia coli BL21 (DE3) at 10 uM after 15 mins by […]
T1 sequence (whole entry): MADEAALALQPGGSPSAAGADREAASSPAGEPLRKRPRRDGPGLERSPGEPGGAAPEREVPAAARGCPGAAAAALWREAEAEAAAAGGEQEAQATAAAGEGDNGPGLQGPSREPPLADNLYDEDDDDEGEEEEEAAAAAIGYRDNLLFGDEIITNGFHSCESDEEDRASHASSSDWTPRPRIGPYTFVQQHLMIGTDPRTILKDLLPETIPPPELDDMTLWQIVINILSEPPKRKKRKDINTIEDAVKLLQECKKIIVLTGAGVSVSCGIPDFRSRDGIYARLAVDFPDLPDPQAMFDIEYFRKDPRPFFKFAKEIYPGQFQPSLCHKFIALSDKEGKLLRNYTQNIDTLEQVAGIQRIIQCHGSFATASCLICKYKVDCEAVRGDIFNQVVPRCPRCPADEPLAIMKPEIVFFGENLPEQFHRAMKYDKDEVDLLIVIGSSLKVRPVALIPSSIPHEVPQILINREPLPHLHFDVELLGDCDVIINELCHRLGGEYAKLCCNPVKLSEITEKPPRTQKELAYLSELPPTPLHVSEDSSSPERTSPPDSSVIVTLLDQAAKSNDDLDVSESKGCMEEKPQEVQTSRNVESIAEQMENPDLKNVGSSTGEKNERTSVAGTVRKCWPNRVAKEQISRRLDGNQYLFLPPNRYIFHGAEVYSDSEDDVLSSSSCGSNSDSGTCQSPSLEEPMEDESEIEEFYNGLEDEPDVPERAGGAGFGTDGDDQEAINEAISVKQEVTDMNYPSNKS
How it was run: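 Commercial SIRT1 fluorescence kit using bacterially purified human Sirt1, fluorophore-labelled substrate peptide (25) and NAD⁺ (25), with or without compound at 10, for 15 min at 37 °C. Stop solution was then added for 45 min at room temperature. Fluorescence read at Ex 360/Em 450 nm. The no-enzyme blank and the compound autofluorescence (no-enzyme) control were subtracted.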

SMILES | IC50 (IMR-32) [µM] | IC50 (MDA-MB-231) [µM] | IC50 (COLO 205) [µM] | IC50 (K562) [µM] | inhibition [1] [%]
O=c1oc2ccccc2c2nc3ccc(Cl)cc3cc12 | 46 | 14 | 16 | 32 | –
OCc1cc2ccccc2nc1-c1ccccc1O | > 100 | > 100 | 40 | 74 | –
O=c1oc2ccccc2c2nc3ccc(F)cc3cc12 | 43 | 11 | 17 | 37 | –
[N-]=[N+]=NCc1cc2ccccc2nc1-c1ccccc1O | 24 | 12 | 19 | 11 | 53
O=c1oc2ccccc2c2nc3ccccc3cc12 | 28 | 12 | 18 | 43 | –
COc1ccc2c(c1)[nH]c1c(C)nccc12 [HARMINE] | 68 | 54 | 46 | 45 | –
O=c1oc2ccccc2c2nc3cc(Br)ccc3cc12 | 23 | 19 | 38 | 23 | –
OCc1cc2cc(Cl)ccc2nc1-c1ccccc1O | 65 | > 100 | 24 | 11 | –
NCc1cc2ccccc2nc1-c1ccccc1O | 46 | 19 | 32 | 23 | 59
O=c1oc2ccccc2c2nc3cc(F)c(F)cc3cc12 | 25 | 8 | 11 | 41 | –
O=c1oc2ccccc2c2nc3c(F)c(F)ccc3cc12 | 36 | 23 | 29 | 28 | 48
Cc1ccc2nc3c(cc2c1)c(=O)oc1ccccc13 | 33 | 12 | 29 | 23 | –
OCc1cc2cc(F)c(F)cc2nc1-c1ccccc1O | 63 | > 100 | > 100 | 12 | 48
Cc1ccc2nc(-c3ccccc3O)c(CO)cc2c1 | > 100 | > 100 | > 100 | 12 | –
CS(=O)(=O)N(Cc1cn(Cc2cc3ccccc3nc2-c2ccccc2O)nn1)c1ccccc1I | 38 | 8 | 12 | 13 | 62
O=c1oc2ccccc2c2nc3cc(F)ccc3cc12 | 41 | 29 | 21 | 35 | –
COc1cccc2cc3c(=O)oc4ccccc4c3nc12 | 46 | 16 | 24 | 35 | –
COc1ccc2nc3c(cc2c1)c(=O)oc1ccccc13 | 36 | 9 | 41 | 39 | –
NS(=O)(=O)c1cc(C(=O)O)cc([N+](=O)[O-])c1NCc1cc2ccccc2nc1-c1ccccc1O | 18 | 8 | 19 | 10 | 61
